Results taken from ChEMBL document CHEMBL4602693, “Structural Effect on Adjuvanticity of Saponins” (J Med Chem, 2020).
Active and inactive are the calls of the source. The calls are words filed in the database; no cut-off is given here.

How the values were obtained:
Format in all cases: functional, organism-based
Mus musculus [1] = test: Immunostimulatory activity in ovalbumin-immunized BALB/c mouse assessed as potentiation of OVA specific antibody response by measuring increase in serum anti-OVA IgG level at 100 ug, sc administered at 14 days interval for 3 times and measured at 4 to 6 week post OVA immunization by ELISA
Method in brief: (§1)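 Female BALB/c mice, 8-10 weeks old, six per group. Given OVA (20 μg) s.c. alone or with 100 μg saponin adjuvant on days 0, 14 and 28. Tail-vein blood was taken before each dose and 2 weeks after the last. Serum anti-OVA IgG, IgG1 or IgG2a was measured by ELISA on OVA-coated (0.1 μg/ml) plates with serial two-fold dilutions in duplicate.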

Mus musculus [2] = test: Immunostimulatory activity in rHagB-immunized BALB/c mouse assessed as potentiation of rHagB specific antibody response by measuring increase in serum anti-rHagB IgG level at 100 ug, sc administered at 14 days interval for 3 times and measured at 2 to 4 week post rHagB immunization by ELISA
Method in brief: (§2)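 Female BALB/c mice, 8-10 weeks old, six per group. Given His-tag-purified recombinant HagB (35 μg) s.c. alone or with 100 μg saponin adjuvant on days 0, 14 and 28. Serum was collected before each dose and 2 weeks post-final. Anti-rHagB IgG, IgG1 or IgG2a was measured by ELISA on rHagB-coated (1 μg/ml) plates with duplicate serial dilutions.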

Mus musculus [3] = test: Immunostimulatory activity in ovalbumin-immunized BALB/c mouse assessed as potentiation of OVA specific Th1 immune response by measuring increase in serum anti-OVA IgG2a level at 100 ug, sc administered at 14 days interval for 3 times and measured at 4 to 6 week post OVA immunization by ELISA; method in brief: as §1
Mus musculus [4] = test: Immunostimulatory activity in ovalbumin-immunized BALB/c mouse assessed as potentiation of OVA specific Th2 immune response by measuring increase in serum anti-OVA IgG1 level at 100 ug, sc administered at 14 days interval for 3 times and measured at 4 to 6 week post OVA immunization by ELISA; method in brief: as §1
Mus musculus [5] = test: Immunostimulatory activity in rHagB-immunized BALB/c mouse assessed as potentiation of rHagB specific antibody response by measuring increase in serum anti-rHagB IgG level at 100 ug, sc administered at 14 days interval for 3 times and measured at 6 week post rHagB immunization by ELISA; method in brief: as §2
Mus musculus [6] = test: Immunostimulatory activity in rHagB-immunized BALB/c mouse assessed as potentiation of rHagB specific Th2 immune response by measuring increase in serum anti-rHagB IgG1 level at 100 ug, sc administered at 14 days interval for 3 times and measured at 2 to 4 week post rHagB immunization by ELISA; method in brief: as §2
Mus musculus [7] = test: Immunostimulatory activity in rHagB-immunized BALB/c mouse assessed as potentiation of rHagB specific Th1 immune response by measuring increase in serum anti-rHagB IgG2a level at 100 ug, sc administered at 14 days interval for 3 times and measured at 2 to 6 week post rHagB immunization by ELISA; method in brief: as §2
Mus musculus [8] = test: Immunostimulatory activity in ovalbumin-immunized BALB/c mouse assessed as potentiation of OVA specific Th2 immune response by measuring increase in serum anti-OVA IgG1 level at 100 ug, sc administered at 14 days interval for 3 times and measured at 6 week post OVA immunization by ELISA; method in brief: as §1
Mus musculus [9] = test: Immunostimulatory activity in ovalbumin-immunized BALB/c mouse assessed as potentiation of OVA specific Th2 immune response by measuring increase in serum anti-OVA IgG1 level at 100 ug, sc administered at 14 days interval for 3 times and measured at 4 week post OVA immunization by ELISA; method in brief: as §1
Mus musculus [10] = test: Immunostimulatory activity in rHagB-immunized BALB/c mouse assessed as potentiation of rHagB specific Th2 immune response by measuring increase in serum anti-rHagB IgG1 level at 100 ug, sc administered at 14 days interval for 3 times and measured at 6 week post rHagB immunization by ELISA; method in brief: as §2

Structure (SMILES) | Activity (Mus musculus [1]) | Activity (Mus musculus [2]) | Activity (Mus musculus [3]) | Activity (Mus musculus [4]) | Activity (Mus musculus [5]) | Activity (Mus musculus [6]) | Activity (Mus musculus [7]) | Activity (Mus musculus [8]) | Activity (Mus musculus [9]) | Activity (Mus musculus [10])
CCCCCCCCCCCCNC(=O)[C@H]1O[C@@H](O[C@H]2CC[C@]3(C)[C@H]4CC=C5[C@@H]6CC(C)(C)CC[C@]6(C(=O)O[C@@H]6O[C@H](C)[C@H](O)[C@H](O)[C@H]6O[C@@H]6O[C@@H](C)[C@H](O[C@@H]7OC[C@@H](O)[C@H](O[C@@H]8OC[C@](O)(CO)[C@H]8O)[C@H]7O)[C@@H](O)[C@H]6O)[C@H](O)C[C@@]5(C)[C@]4(C)CC[C@H]3[C@]2(C)C=O)[C@H](O[C@@H]2O[C@H](CO)[C@H](O)[C@H](O)[C@H]2O)[C@@H](O[C@@H]2OC[C@@H](O)[C@H](O)[C@H]2O)[C@@H]1O | Active | Active | Active | Active | Active | Active | Active | – | – | –
C[C@@H]1O[C@@H](O[C@H]2[C@H](O)[C@@H](C(=O)NCCCCCCCCCCC(=O)O)O[C@@H](O[C@H]3CC[C@]4(C)[C@H]5CC=C6[C@@H]7CC(C)(C)CC[C@]7(C(=O)O[C@@H]7O[C@H](C)[C@H](O)[C@H](O)[C@H]7O[C@H]7O[C@@H](C)[C@H](O[C@H]8OC[C@H](O)[C@@H](O)[C@@H]8O)[C@@H](O[C@@H]8O[C@H](CO)[C@@H](O)[C@H](O[C@@H]9OC[C@@H](O)[C@H](O)[C@H]9O)[C@H]8O)[C@H]7O)[C@H](O)C[C@@]6(C)[C@]5(C)CC[C@H]4[C@]3(C)C=O)[C@@H]2O[C@@H]2O[C@H](CO)[C@H](O)[C@H](O)[C@H]2O)[C@H](O)[C@H](O)[C@H]1O | Active | Active | – | – | – | Active | Active | inactive | Active | –
C[C@@H]1O[C@@H](O[C@H]2[C@H](O)[C@@H](C(=O)NCCCCCCCCCCC(=O)OCc3ccccc3)O[C@@H](O[C@H]3CC[C@]4(C)[C@H]5CC=C6[C@@H]7CC(C)(C)CC[C@]7(C(=O)O[C@@H]7O[C@H](C)[C@H](O)[C@H](O)[C@H]7O[C@H]7O[C@@H](C)[C@H](O[C@H]8OC[C@H](O)[C@@H](O)[C@@H]8O)[C@@H](O[C@@H]8O[C@H](CO)[C@@H](O)[C@H](O[C@@H]9OC[C@@H](O)[C@H](O)[C@H]9O)[C@H]8O)[C@H]7O)CC[C@@]6(C)[C@]5(C)CC[C@H]4[C@]3(C)C=O)[C@@H]2O[C@@H]2O[C@H](CO)[C@H](O)[C@H](O)[C@H]2O)[C@H](O)[C@H](O)[C@H]1O | Active | – | Active | Active | – | – | – | – | – | –
C[C@@H]1O[C@@H](O[C@H]2[C@H](O)[C@@H](C(=O)NCCCCCCCCCCC(=O)OCc3ccccc3)O[C@@H](O[C@H]3CC[C@]4(C)[C@H]5CC=C6[C@@H]7CC(C)(C)CC[C@]7(C(=O)O[C@@H]7O[C@H](C)[C@H](O)[C@H](O)[C@H]7O[C@H]7O[C@@H](C)[C@H](O[C@H]8OC[C@H](O)[C@@H](O)[C@@H]8O)[C@@H](O[C@@H]8O[C@H](CO)[C@@H](O)[C@H](O[C@@H]9OC[C@@H](O)[C@H](O)[C@H]9O)[C@H]8O)[C@H]7O)[C@H](O)C[C@@]6(C)[C@]5(C)CC[C@H]4[C@]3(C)C=O)[C@@H]2O[C@@H]2O[C@H](CO)[C@H](O)[C@H](O)[C@H]2O)[C@H](O)[C@H](O)[C@H]1O | Active | Active | Active | Active | – | Active | Active | – | – | –
CCCCCCCCCCCCNC(=O)[C@H]1O[C@@H](O[C@H]2CC[C@]3(C)[C@H]4CC=C5[C@@H]6CC(C)(C)CC[C@]6(C(=O)O[C@@H]6O[C@H](C)[C@H](O)[C@H](O)[C@H]6O[C@H]6O[C@@H](C)[C@H](O[C@H]7OC[C@H](O)[C@@H](O)[C@@H]7O)[C@@H](O[C@@H]7O[C@H](CO)[C@@H](O)[C@H](O[C@@H]8OC[C@@H](O)[C@H](O)[C@H]8O)[C@H]7O)[C@H]6O)CC[C@@]5(C)[C@]4(C)CC[C@H]3[C@]2(C)C=O)[C@H](O[C@@H]2O[C@H](CO)[C@H](O)[C@H](O)[C@H]2O)[C@@H](O[C@@H]2O[C@@H](C)[C@H](O)[C@@H](O)[C@H]2O)[C@@H]1O | Active | – | Active | Active | – | – | – | – | – | –
C[C@@H]1O[C@H](O[C@H]2[C@H](OC(=O)[C@]34CCC(C)(C)C[C@H]3C3=CC[C@@H]5[C@@]6(C)CC[C@H](O[C@@H]7O[C@H](C(=O)NCCCCCCCCCCC(=O)OCc8ccccc8)[C@@H](O)[C@H](O[C@@H]8OC[C@@H](O)[C@H](O)[C@H]8O)[C@H]7O[C@@H]7O[C@H](CO)[C@H](O)[C@H](O)[C@H]7O)[C@@](C)(C=O)[C@@H]6CC[C@@]5(C)[C@]3(C)C[C@H]4O)O[C@H](C)[C@H](O)[C@@H]2O)[C@H](O)[C@H](O[C@@H]2O[C@H](CO)[C@@H](O)[C@H](O)[C@H]2O)[C@H]1O[C@H]1OC[C@H](O)[C@@H](O[C@H]2OC[C@H](O)[C@@H](O)[C@@H]2O)[C@@H]1O | – | Active | – | – | – | Active | Active | – | – | Active
C[C@@H]1O[C@H](O[C@H]2[C@H](OC(=O)[C@]34CCC(C)(C)C[C@H]3C3=CC[C@@H]5[C@@]6(C)CC[C@H](O[C@@H]7O[C@H](C(=O)NCCCCCCCCCCC(=O)O)[C@@H](O)[C@H](O[C@@H]8OC[C@@H](O)[C@H](O)[C@H]8O)[C@H]7O[C@@H]7O[C@H](CO)[C@H](O)[C@H](O)[C@H]7O)[C@@](C)(C=O)[C@@H]6CC[C@@]5(C)[C@]3(C)C[C@H]4O)O[C@H](C)[C@H](O)[C@@H]2O)[C@H](O)[C@H](O[C@@H]2O[C@H](CO)[C@@H](O)[C@H](O)[C@H]2O)[C@H]1O[C@H]1OC[C@H](O)[C@@H](O[C@H]2OC[C@H](O)[C@@H](O)[C@@H]2O)[C@@H]1O | – | Active | – | – | – | Active | Active | – | – | Active
C[C@@H]1O[C@@H](O[C@H]2[C@H](O)[C@@H](C(=O)NCCCCCCCCCCC(=O)O)O[C@@H](O[C@H]3CC[C@]4(C)[C@H]5CC=C6[C@@H]7CC(C)(C)CC[C@]7(C(=O)O[C@@H]7O[C@H](C)[C@H](O)[C@H](O)[C@H]7O[C@H]7O[C@@H](C)[C@H](O[C@H]8OC[C@H](O)[C@@H](O)[C@@H]8O)[C@@H](O[C@@H]8O[C@H](CO)[C@@H](O)[C@H](O[C@@H]9OC[C@@H](O)[C@H](O)[C@H]9O)[C@H]8O)[C@H]7O)CC[C@@]6(C)[C@]5(C)CC[C@H]4[C@]3(C)C=O)[C@@H]2O[C@@H]2O[C@H](CO)[C@H](O)[C@H](O)[C@H]2O)[C@H](O)[C@H](O)[C@H]1O | Active | – | Active | Active | – | – | – | – | – | –
